Key:
[1] = target: GABA-A receptor; anion channel; assay: Binding affinity against Diazepam sensitive (DS) Gamma-aminobutyric acid A receptor; assay type: protein-complex assay, Rattus norvegicus
Outline: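 [3H]Ro15-4513 displacement (~2 nM final) on washed cerebellar membranes from adult male Sprague-Dawley rats, ~100 µg tissue, 0.2 M NaCl, 50 mM Tris citrate pH 7.8. DI binding has 10 µM diazepam added. DS binding is total minus DI. Nonspecific binding uses 10 µM Ro15-1788.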

[2] = target: GABA-A receptor; anion channel; assay: Binding affinity against Diazepam insensitive (DI) Gamma-aminobutyric acid A receptor; assay type: protein-complex assay, Rattus norvegicus

Compound	IC50 [1] [nM]	Ki [2] [nM]
CN1Cc2c(CO)ncn2-c2ccc(Cl)cc2C1=O	> 1000	> 1000
CCOCc1ncn2c1CN(C)C(=O)c1cc(Cl)ccc1-2	> 500	> 1000
COc1cccc(-n2[nH]c3c(cnc4ccccc43)c2=O)c1	–	26
O=c1c2cnc3ccc(Cl)cc3c2[nH]n1-c1ccccc1	–	5.1
COc1ccc2c(c1)ncc1c(=O)n(-c3ccccc3)[nH]c12	–	1.9
COc1ccc2ncc3c(=O)n(-c4ccccc4)[nH]c3c2c1	–	47
COc1ccc(-n2nc3c4cc(Cl)ccc4[nH]cc-3c2=O)cc1	–	1.9
COc1ccc(-n2nc3c4ccc(OC)cc4[nH]cc-3c2=O)cc1	–	10
CCOC(=O)c1ncn2c1CN(C)C(=O)c1cc(OCC)ccc1-2	7.07	40.9
CCc1ncn2c1CN(C)C(=O)c1cc(Cl)ccc1-2	> 500	> 1000
CCCCC(=O)c1ncn2c1CN(C)C(=O)c1cc(Cl)ccc1-2	> 500	> 1000
CC(=O)c1ncn2c1CN(C)C(=O)c1cc(Cl)ccc1-2	> 1000	> 1000
CN1Cc2c(CCl)ncn2-c2ccc(Cl)cc2C1=O	> 500	> 1000
CCCCCc1ncn2c1CN(C)C(=O)c1cc(Cl)ccc1-2	> 1000	> 1000
COCc1ncn2c1CN(C)C(=O)c1cc(Cl)ccc1-2	514	> 1000
COc1ccc(-n2nc3c4ccccc4[nH]cc-3c2=O)cc1	–	9.3
CCOC(=O)c1ncn2c1CN(C)C(=O)c1cc(OC)ccc1-2	2.47	23.8
CC(C)N(Cc1ncn2c1CN(C)C(=O)c1cc(Cl)ccc1-2)C(C)C	> 1000	> 1000
CCN(CC)Cc1ncn2c1CN(C)C(=O)c1cc(Cl)ccc1-2	> 1000	> 1000
O=C1C2C=Nc3ccccc3C2=NN1c1ccccc1 (configuration not stated) [CGS-8216]	–	46
